Source: ChEMBL document CHEMBL4396947, “Synthesis and characterization of novel isoform-selective IP6K1 inhibitors” (Bioorg Med Chem Lett, 2019)

Legend:
[1] = target: T1, Inositol hexakisphosphate kinase 1 (Homo sapiens, UniProt Q92551); experiment: Inhibition of IP6K1 (unknown origin) incubated for 30 mins using IP6 as substrate in presence of ATP by ADP-Glo reagent based luminescence assay; settings: read-out: pIC50 (converted)
In short: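 Luminescent ADP-Glo Max format adapted for IP6K, with purified enzyme and ATP at 1 mM, which is consumed as the kinase reaction proceeds. IC50 taken from the resulting inhibition data.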
Target sequence in this assay (Q92551 whole entry): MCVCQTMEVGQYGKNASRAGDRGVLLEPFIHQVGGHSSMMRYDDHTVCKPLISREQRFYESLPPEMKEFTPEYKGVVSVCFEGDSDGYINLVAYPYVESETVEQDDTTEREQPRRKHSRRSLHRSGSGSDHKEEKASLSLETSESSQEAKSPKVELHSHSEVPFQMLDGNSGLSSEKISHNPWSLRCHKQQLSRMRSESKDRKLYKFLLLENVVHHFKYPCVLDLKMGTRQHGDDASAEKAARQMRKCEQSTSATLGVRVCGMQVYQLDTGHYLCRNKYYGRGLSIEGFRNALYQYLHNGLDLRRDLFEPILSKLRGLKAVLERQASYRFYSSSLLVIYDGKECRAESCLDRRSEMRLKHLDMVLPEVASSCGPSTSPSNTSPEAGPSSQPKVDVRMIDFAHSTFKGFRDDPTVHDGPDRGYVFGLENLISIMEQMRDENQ

[2] = target: T1, Inositol hexakisphosphate kinase 1; experiment: Binding affinity to IP6K1 (unknown origin) assessed as change in melting temperature by SYPRO orange dye-based assay
In short: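 Thermal shift format. Purified IP6K1 heated across a temperature gradient with the ligand at several concentrations. Binding read as the rise in protein melting temperature, including the maximal Tm shift (TmMax).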
Target sequence in this assay (Q92551 whole entry, looked up): as the sequence (Q92551 whole entry) above

[3] = target: T1, Inositol hexakisphosphate kinase 1; experiment: Binding affinity to IP6K1 (unknown origin) assessed as change in melting temperature at 11.1 uM by SYPRO orange dye based assay
Target sequence in this assay (Q92551 whole entry, looked up): as the sequence (Q92551 whole entry) above

[4] = Solubility of compound in 2% DMSO by LC-MS/MS analysis; type: physicochemical
[5] = Half life in human microsomes at 1 uM incubated for 5 to 60 mins in presence of NADPH by LC-MS/MS analysis; type: ADME, Microsome
[6] = Half life in mouse microsomes at 1 uM incubated for 5 to 60 mins in presence of NADPH by LC-MS/MS analysis

Row | IC50 [1] [µM] | further results | SMILES
1 | > 200 |  | COCCN(C)c1nc(NCCc2c[nH]c3ccccc23)nc2c1ncn2C
2 | 1.95 |  | COCCNc1nc(NCCc2c(C)[nH]c3ccccc23)nc2[nH]cnc12
3 | 123 |  | COCCNc1nc(NCCc2c[nH]c3ccc(C)cc23)nc2[nH]cnc12
4 | > 200 |  | COCCNc1nc(NCCc2c[nH]cn2)nc2[nH]cnc12
5 | 31.6 |  | COCCNc1nc(NCCc2cn(C)c3ccccc23)nc2nc[nH]c12
6 | > 200 |  | COCCNc1nc(NCCc2c[nH]c3ccccc23)nc2cc[nH]c12
7 | 89.1 |  | COCCNc1nc(NCCc2ccc(F)cc2)nc2[nH]cnc12
8 | 10 |  | O=c1cc(CNc2nc(NCCc3c[nH]c4ccccc34)nc3[nH]cnc23)cc[nH]1
9 | 69.2 |  | COCCNc1nc(NCCCc2c[nH]c3ccccc23)nc2[nH]cnc12
10 | 117 |  | COCCNc1nc(NCc2cccc(C(F)(F)F)c2)nc2[nH]cnc12
11 | > 200 |  | FC(F)(F)c1cccc(CNc2nc(NCCc3ccccc3)c3nc[nH]c3n2)c1
12 | 3.02 |  | Cc1[nH]c2ccccc2c1CCNc1nc(NCc2ccc(=O)[nH]c2)c2nc[nH]c2n1
13 | 46.8 |  | N#Cc1ccc(CNc2nc(NCCc3c[nH]c4ccccc34)nc3[nH]cnc23)cc1
14 | 11.2 |  | COCCNc1nc(NCCc2ccccc2OC)nc2[nH]cnc12
15 | 26.9 |  | COCCNc1nc(NCCc2c[nH]c3ccc(Cl)cc23)nc2[nH]cnc12
16 | 93.3 |  | COCCNc1nc(NCCc2cccc3ccccc23)nc2[nH]cnc12
17 | 8.32 | ΔTm [2]: 4.3 °C; ΔTm [3]: 2.4 °C | COCCNc1nc(NCCc2c[nH]c3ccccc23)nc2[nH]cnc12
18 | > 200 | ΔTm [2]: 3.3 °C; solubility [4]: Insoluble; ΔTm [3]: 1.8 °C; half-life at 1 µM [5]: 32 min; half-life at 1 µM [6]: 9 min | O=[N+]([O-])c1ccc(CNc2nc(NCc3cccc(C(F)(F)F)c3)nc3[nH]cnc23)cc1
19 | > 200 |  | COCCNc1nc(N(C)CCc2c[nH]c3ccccc23)nc2nc[nH]c12
20 | 138 |  | COCCNc1nc(NCCc2c[nH]c3ccc(OC)cc23)nc2[nH]cnc12
21 | 151 |  | c1ccc2c(CCNc3nc(NCc4ccc5nonc5c4)c4nc[nH]c4n3)c[nH]c2c1
22 | 2.75 | ΔTm [2]: 4.7 °C; ΔTm [3]: 3.6 °C | COCCNc1nc(NCCc2c[nH]c3cc(OC)ccc23)nc2[nH]cnc12
23 | > 200 |  | COCCNc1nc(NCCc2c[nH]c3ccccc23)nc2[nH]ccc12
24 | > 200 |  | COCCNc1nc(NCCc2c[nH]c3ccccc23)nc2c1ncn2C
25 | 1.74 |  | O=c1ccc(CNc2nc(NCCc3c[nH]c4ccccc34)nc3[nH]cnc23)c[nH]1
26 | 31.6 |  | COCCNc1nc(NCCc2c[nH]c3ccc(O)cc23)nc2[nH]cnc12
27 | > 200 |  | FC(F)(F)c1cccc(CNc2nc(NCc3ccccc3)c3nc[nH]c3n2)c1
28 | 79.4 |  | COCCNc1nc(NCCc2ccccc2)nc2[nH]cnc12
